# Assay outcomes as filed in PubChem BioAssay.
# Rows were chosen to be rich in hits. Some 1.5% of all compounds tested hit in one or more screens of this group.
# CSN inh – inhibitors of human CSN-mediated cullin deneddylation | Q92905 | Purified CSN, SCF-Nedd8-OG deneddylation, fluorescence polarization | inhibition, % at 12.5 µM | 0.38% of 360,000 active | AID 651999;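 active means pattern-corrected inhibition above about 35%, with an unprinted fluorescence ratio check between 0.5 and 1.5, limit read from the data, passing the limit was not always enough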;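 further: 0% = enzyme with substrate and 100% = substrate without enzyme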
# Target sequence (Q92905 whole entry, looked up, one chain of several): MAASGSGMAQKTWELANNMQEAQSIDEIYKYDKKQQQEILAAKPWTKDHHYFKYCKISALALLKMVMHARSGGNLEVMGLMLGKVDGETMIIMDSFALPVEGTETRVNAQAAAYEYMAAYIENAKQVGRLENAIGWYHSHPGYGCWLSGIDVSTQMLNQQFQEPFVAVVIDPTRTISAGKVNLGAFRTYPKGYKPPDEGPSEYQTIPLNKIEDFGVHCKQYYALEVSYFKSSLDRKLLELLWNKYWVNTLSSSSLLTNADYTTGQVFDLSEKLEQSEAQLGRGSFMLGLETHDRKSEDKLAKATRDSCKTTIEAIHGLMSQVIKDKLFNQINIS
#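 Schedule: reaction 90 min, room temperature / Assay system: HEK293T-derived human Csn5 enzyme / Input: Csn5 at 0.24 nM final / Measure: inhibition of Csn5 cleavage, % / Control set: substrate-only high control, full reaction low control / Technique: fluorescence polarization of the substrate / Buffer or medium: Tris/NaCl/DTT buffer, pH 7.5 / Reagent: SCFSkp2-Nedd8OG substrate at 10 nM final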
# HNF4A DNA FP – change in binding of human HNF4 alpha to DNA; 0.3% of 360,000 active; activity change, % at 10 µM; P41235; HNF4a-FITC DNA binding, fluorescence polarization, 1 h; in the data active means activity change above about 30%, passing the limit was not always enough
# TPT1 inhibitor – blocks Candida albicans tRNA 2'-phosphotransferase; recombinant caTPT1, FP RNA substrate dephosphorylation; 0.81% of 300,000 active; inhibition, % at 5 µM;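 active means inhibition above the mean of all tested compounds plus 3 SD, set per screening campaign, cut at about 24% in these data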;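 further: plate controls were DMSO alone for no effect and ferristatin control at 100 nM for full effect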
# Rpn11 inh – blocks the human proteasome subunit Rpn11; O00487; human 26S proteasome, Ub4-pepOG fluorescence polarization; 20S core pre-blocked with epoxomicin; inhibition, % at 20 µM; 0.59% of 360,000 active;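 active means inhibition at 20 µM, scaled to each plate's controls, above about 33%, limit read from the data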
# Target sequence (O00487 whole entry, looked up): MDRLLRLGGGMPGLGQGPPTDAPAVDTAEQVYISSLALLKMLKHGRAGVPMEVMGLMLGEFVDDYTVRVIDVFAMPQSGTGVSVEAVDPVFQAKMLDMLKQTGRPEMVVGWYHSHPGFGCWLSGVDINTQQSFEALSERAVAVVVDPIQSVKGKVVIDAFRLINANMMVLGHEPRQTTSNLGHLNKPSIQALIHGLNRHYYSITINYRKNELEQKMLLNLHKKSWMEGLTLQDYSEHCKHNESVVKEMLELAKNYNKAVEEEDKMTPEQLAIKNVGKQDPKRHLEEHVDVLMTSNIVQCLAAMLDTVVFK
# Rpn11 inh conf – Rpn11 inhibition confirmation, single concentration. AID 602318. purified human 26S proteasome, Ub4-pepOG fluorescence polarization; proteasome pretreated with epoxomicin. shares compounds with Rpn11 inh. inhibition, % at 20 µM. 29% of 1,900 active
# MMP-2 counter – blocks human MMP-2, flagging nonselective RPN11 hits; inhibition, % at 20 µM; 4% of 1,900 active; shares compounds with Rpn11 inh; recombinant MMP-2, FRET peptide cleavage fluorescence;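 further: human MMP-2 activated beforehand with APMA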
# Thrombin inh – thrombin (bovine) inhibition counter-screen; shares compounds with Rpn11 inh; bovine thrombin cleavage of Ub4-pepOG, fluorescence polarization; inhibition, % at 20 µM; 13% of 1,900 active;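 active means mean inhibition at least 40% at 20 µM, or signal 3 deviations below plate average, so some actives read negative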;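 further: plate controls were thrombin with DMSO for no effect and buffer wells lacking thrombin for full effect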
# An asterisk follows results filed as active; · = no result shown; + = active, no number. Unless noted, no stated cut-off is given here; in the data, active means inhibition above about 40%; inactive means the rest.
SMILES,CSN inh,HNF4A DNA FP,TPT1 inhibitor,Rpn11 inh,Rpn11 inh conf,MMP-2 counter,Thrombin inh
O=C(O)CSc1cc(C(=O)c2cc(F)ccc2O)cn2c(=O)c3c(-c4ccccc4)csc3nc12,7,13,11,39*,15,44*,22
COc1ccc(-n2c(C)cc(/C=C3\C(=N)N4N=C(CC(=O)N5CCOCC5)SC4=NC3=O)c2C)c(OC)c1,4,14,18,43*,17,13,4
COC(=O)c1cc(C(=O)OCC(=O)NC(=O)c2ccccc2)cc([N+](=O)[O-])c1,1,0,0,1,·,·,·
CCn1nc(NC(=O)c2ccncc2)c2cc3cccc(C)c3nc21,-1,-3,0,3,·,·,·
CCCCCCCCCCCCCC(=O)NO,-5,-1,·,2,·,·,·
O=C(C[n+]1cc(Br)cc2ccccc21)c1ccc(Cl)cc1,7,1,15,0,·,·,·
O=C(NNC(=O)c1ccco1)c1csc(N2CCOCC2)n1,6,-5,2,8,·,·,·
Cc1ccc(CN(C(=O)c2csnn2)C(C(=O)NC2CCCC2)c2ccccn2)cc1 (centres undefined),-6,1,3,48*,-23,-39,-20
Cc1ccc(-c2nn(CC(=O)NCc3cc(-c4nn(C)c(=O)c5ccccc45)ccc3C)c(=O)c3ccccc23)cc1,27,-8,-5,80*,7,-20,-3
CCOP(=O)(c1ccccc1)c1nc(-c2ccc(F)cc2)oc1N1CCCCC1 (centres undefined),4,-1,1,126*,-6,-20,-16
COc1ccc(-c2cc(C(=O)Nc3cc(Cl)ccc3O)no2)cc1,5,5,2,51*,12,-7,-5
COc1ccc(NS(=O)(=O)c2ccc(C)c(NC(=O)CN3C(=O)NC4(CCCC4)C3=O)c2)cc1,109*,40,·,83*,76*,-132,4
Brc1cccc(-c2nc3ccc(Br)cn3c2Cc2ccccc2)c1,11,24,·,44*,21,-24,-1
Cn1c(=O)oc2cc(S(=O)(=O)Nc3cccc4c3CCCC4)ccc21,14,6,14,42*,38,20,24
COc1cccc(/C=c2\sc3nc(-c4cccs4)nn3c2=O)c1OC,6,-1,0,6,·,·,·
CN(Cc1cnc2nc(N)nc(N)c2n1)c1ccc(C(=O)NC(CCC(=O)O)C(=O)O)cc1 (centres undefined),-10,-16,·,-23,·,·,·
Cc1ccc(C(=O)OCC(=O)NCCc2ccccc2)cc1C,-4,-1,·,5,·,·,·
COc1ccc(NC(=O)COc2ccc(/C=N/NC(=O)c3cccnc3)cc2OC)cc1,-1,3,0,-8,·,·,·
Oc1c(CN2CCCCC2)cc(COCc2ccccc2)c2cccnc12,4,-2,-2,76*,39,30,-11
CSc1sc(-c2nnc(SCC(=O)Nc3ccc(Cl)cc3)n2C)c2c1C=CCC2,1,4,4,40*,2,-16,4
COc1ccccc1-c1csc(C(O)c2cccc(Cl)c2)n1 (centres undefined),-2,6,·,2,·,·,·
Cc1onc(-c2ccccc2)c1-c1nnc(CN2CCN(S(=O)(=O)c3ccccc3)CC2)o1,2,0,·,1,·,·,·
COc1cc(C(=O)OCCc2cc3ccccc3c(=O)o2)cc(OC)c1OC,-3,2,·,-10,·,·,·
COc1ccc(-c2csc(C(C)(NC(C)=O)c3ccccc3)n2)cc1 (centres undefined),3,1,·,-3,·,·,·
O=C(COC(=O)c1ccc(O)cc1)Nc1ccc(N2CCCCC2)cc1,3,-3,-2,56*,1,2,-2
SMILES,CSN inh,HNF4A DNA FP,TPT1 inhibitor,Rpn11 inh,Rpn11 inh conf,MMP-2 counter,Thrombin inh
CC(=O)Oc1ccc(C#C/C=C2\c3ccccc3C(=O)N2c2ccccc2)cc1,6,27,·,72*,51*,-1,-87
COC(=O)c1ccc(NC(=O)CCN2CCN(c3ccccc3)CC2)cc1,-1,8,-10,154*,2,-17,-3
CCOC(=O)C1CCCN(C2=NC(=O)/C(=C/c3ccc(O)c(OC)c3)S2)C1 (centres undefined),19,10,20,76*,43*,-30,26
Cn1c(=O)oc2cc(S(=O)(=O)N3CCN(c4ccc(F)cc4)CC3)ccc21,18,7,16,44*,14,6,-5
O=C(Nc1ccc(F)c(Cl)c1)[C@@H]1O[C@H](CO)[C@H](O)[C@H](O)[C@H]1O,0,3,·,-5,·,·,·
O=C(Nc1ccc(C2=CN(Cc3ccccc3)CCC2=O)cc1)OCc1ccccc1,3,4,·,-4,·,·,·
COc1ccc(-c2cc(=Nc3c(C)n(C)n(-c4ccccc4)c3=O)c3ccccc3o2)cc1,6,0,-2,0,·,·,·
COc1ccc(-n2cccc2/C=C2/NC(=O)N(c3cccc(Cl)c3)C2=O)cc1,-11,11,4,41*,6,-18,4
Cc1cc(C(=O)N/N=C/c2c3ccccc3cc3ccccc23)n[nH]1,-1,3,-1,6,·,·,·
Cc1nnc(-c2cccc(Br)c2)c2cn(-c3ccccc3)nc12,-76,144,-2,·,·,·,·
O=C(O)CCCCN1C(=O)/C(=C\c2ccc(OCc3ccccc3)c(OCc3ccccc3)c2)SC1=S,8,-31,2,43*,43*,2,0
CN1CCc2c(sc(/N=C/c3c[nH]c4ccccc34)c2C(N)=O)C1,115*,32,2,114*,3,-25,4
Cc1cccc(C(=O)N2N=C(c3ccc(NS(C)(=O)=O)cc3)CC2c2cccs2)c1 (centres undefined),3,5,2,6,·,·,·
Nc1ccccc1Nc1cc(-c2ccccc2)[nH]n1,10,13,·,43*,0,10,7
CC(C)NC(=S)N/N=C/c1sc(N2CCCCC2)nc1-c1cccs1,1,41*,11,53*,46*,34,8
O=C(CN1C(=O)c2ccccc2S1(=O)=O)NCCSc1ccccc1,5,-2,-1,41*,-7,-26,-19
CCn1nc(NC(=O)c2ccccn2)c2cc3cccc(C)c3nc21,2,4,-2,68*,4,-25,15
CCCCC(=O)Nc1ccc(NC(=O)c2ccc([N+](=O)[O-])cc2)cc1OC,-7,-1,1,-7,·,·,·
